{"source": "ChEMBL document CHEMBL4004835", "about": "“Discovery of Novel Disruptor of Silencing Telomeric 1-Like (DOT1L) Inhibitors using a Target-Specific Scoring Function for the (S)-Adenosyl-l-methionine (SAM)-Dependent Methyltransferase Family” (J Med Chem, 2017)", "key": {"[1]": {"biological_target": "T1, Histone-lysine N-methyltransferase, H3 lysine-79 specific (Homo sapiens, UniProt Q8TEK3)", "assay": "Binding affinity to human N-terminal 6His-tagged DOT1L (1 to 416 residues) expressed in Escherichia coli BL21(DE3) after 150 secs by SPR-based binding assay"}, "MV4-11 [2]": {"test_system": "MV4-11", "assay": "Induction of cell cycle arrest in human MV4-11 cells assessed as accumulation at S phase at 25 uM after 48 hrs by propidium iodide/RNase-staining based flow cytometric analysis (reference value: 24.40 %)", "type": "functional", "procedure,_shortened": "(§1)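 MV4-11 cells (2 × 10^6) seeded in 12-well dishes, treated with different concentrations for 48 h, processed with a PI/RNase staining kit and analysed for cell-cycle distribution by FACSCalibur flow cytometry.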"}, "MV4-11 [3]": {"test_system": "MV4-11", "assay": "Induction of cell cycle arrest in human MV4-11 cells assessed as accumulation at G1 phase at 12.5 uM after 48 hrs by propidium iodide/RNase-staining based flow cytometric analysis (reference value: 68.16 %)", "type": "functional", "procedure,_shortened": "as §1"}, "MV4-11 [4]": {"test_system": "MV4-11", "assay": "Induction of cell cycle arrest in human MV4-11 cells assessed as accumulation at S phase at 6.25 uM after 48 hrs by propidium iodide/RNase-staining based flow cytometric analysis (reference value: 24.40 %)", "type": "functional", "procedure,_shortened": "as §1"}, "[5]": {"biological_target": "Protein arginine N-methyltransferase 1 (Homo sapiens) (UniProt Q99873)", "sequence (Q99873 whole entry, looked up)": "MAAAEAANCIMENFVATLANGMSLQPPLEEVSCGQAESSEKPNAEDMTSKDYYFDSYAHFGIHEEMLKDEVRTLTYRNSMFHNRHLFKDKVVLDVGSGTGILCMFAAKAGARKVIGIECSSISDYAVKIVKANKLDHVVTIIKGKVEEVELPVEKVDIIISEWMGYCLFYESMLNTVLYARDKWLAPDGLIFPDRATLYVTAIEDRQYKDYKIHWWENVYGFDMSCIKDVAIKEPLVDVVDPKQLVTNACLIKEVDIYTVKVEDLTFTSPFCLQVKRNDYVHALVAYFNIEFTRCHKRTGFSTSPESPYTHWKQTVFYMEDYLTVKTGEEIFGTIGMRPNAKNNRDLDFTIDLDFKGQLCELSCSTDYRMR", "assay": "Inhibition of PRMT1 (unknown origin) preincubated for 15 mins followed by biotinylated H3R2 substrate/[…]SAM addition for 60 mins measured after further 60 mins by AlphaLISA assay", "procedure,_shortened": "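Enzyme incubated 15 min at room temperature; biotinylated H3R2 peptide (50 nM final) and SAM (300 nM final) added; at 60 min acceptor beads (10 μg/mL final) stop the reaction; after 60 min, donor beads (10 μg/mL final) added, 30 min at room temperature in low light; alpha signal read.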"}, "MV4-11 [6]": {"test_system": "MV4-11", "assay": "Induction of cell cycle arrest in human MV4-11 cells assessed as accumulation at G1 phase at 50 uM after 48 hrs by propidium iodide/RNase-staining based flow cytometric analysis (reference value: 68.16 %)", "type": "functional", "procedure,_shortened": "as §1"}, "MV4-11 [7]": {"test_system": "MV4-11", "assay": "Induction of cell cycle arrest in human MV4-11 cells assessed as accumulation at G1 phase at 6.25 uM after 48 hrs by propidium iodide/RNase-staining based flow cytometric analysis (reference value: 68.16 %)", "type": "functional", "procedure,_shortened": "as §1"}, "MV4-11 [8]": {"test_system": "MV4-11", "assay": "Induction of apoptosis in human MV4-11 cells assessed as necrotic cells at 6.25 uM after 72 hrs by annexin V/FITC and propidium iodide staining-based flow cytometric analysis (reference value: 0.04 %)", "type": "functional"}, "MV4-11 [9]": {"test_system": "MV4-11", "assay": "Induction of apoptosis in human MV4-11 cells assessed as late apoptotic cells at 25 uM after 72 hrs by annexin V/FITC and propidium iodide staining-based flow cytometric analysis (reference value: 4.02 %)", "type": "functional"}, "MV4-11 [10]": {"test_system": "MV4-11", "assay": "Induction of apoptosis in human MV4-11 cells assessed as viable cells at 12.5 uM after 72 hrs by annexin V/FITC and propidium iodide staining-based flow cytometric analysis (reference value: 90.3 %)", "type": "functional", "conditions": "MV4-11, 72 h, read-out: Activity"}, "[11]": {"biological_target": "T1, Histone-lysine N-methyltransferase, H3 lysine-79 specific", "assay": "Inhibition of N-terminal 6His-tagged human DOT1L (1 to 416 residues) expressed in Escherichia coli BL21(DE3) at 50 uM preincubated for 15 mins followed by [3H]-SAM addition measured after 120 mins by radioactive methylation assay", "procedure,_shortened": "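DOT1L and compound preincubated 15 min at room temperature; oligonucleosome and 3H-SAM added; reaction 120 min at room temperature, stopped with cold SAM; transferred to 0.5% PEI-pretreated filter plate, washed 3× with water, read by liquid scintillation counting.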"}, "K562": {"test_system": "K562", "assay": "Cytotoxicity against human K562 cells assessed as reduction in cell viability after 72 hrs by alamar blue assay", "type": "functional, cell-based", "conditions": "K562, 72 h", "procedure,_shortened": "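Cells cultured in RPMI 1640 with 10% FBS and 1% penicillin/streptomycin, treated with a range of concentrations or equal DMSO, 37 °C, 5% CO2, 72 h. Viability read by alamar blue (ex 544/em 590 nm); percent proliferation and IC50 curve fitted.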"}, "MV4-11 [12]": {"test_system": "MV4-11", "assay": "Induction of apoptosis in human MV4-11 cells assessed as early apoptotic cells at 25 uM after 72 hrs by annexin V/FITC and propidium iodide staining-based flow cytometric analysis (reference value: 5.66 %)", "type": "functional"}, "MV4-11 [13]": {"test_system": "MV4-11", "assay": "Induction of apoptosis in human MV4-11 cells assessed as viable cells at 25 uM after 72 hrs by annexin V/FITC and propidium iodide staining-based flow cytometric analysis (reference value: 90.3 %)", "type": "functional", "conditions": "MV4-11, 72 h, read-out: Activity"}, "[14]": {"biological_target": "Protein arginine N-methyltransferase 5 (Homo sapiens) (UniProt O14744)", "sequence (O14744 whole entry)": "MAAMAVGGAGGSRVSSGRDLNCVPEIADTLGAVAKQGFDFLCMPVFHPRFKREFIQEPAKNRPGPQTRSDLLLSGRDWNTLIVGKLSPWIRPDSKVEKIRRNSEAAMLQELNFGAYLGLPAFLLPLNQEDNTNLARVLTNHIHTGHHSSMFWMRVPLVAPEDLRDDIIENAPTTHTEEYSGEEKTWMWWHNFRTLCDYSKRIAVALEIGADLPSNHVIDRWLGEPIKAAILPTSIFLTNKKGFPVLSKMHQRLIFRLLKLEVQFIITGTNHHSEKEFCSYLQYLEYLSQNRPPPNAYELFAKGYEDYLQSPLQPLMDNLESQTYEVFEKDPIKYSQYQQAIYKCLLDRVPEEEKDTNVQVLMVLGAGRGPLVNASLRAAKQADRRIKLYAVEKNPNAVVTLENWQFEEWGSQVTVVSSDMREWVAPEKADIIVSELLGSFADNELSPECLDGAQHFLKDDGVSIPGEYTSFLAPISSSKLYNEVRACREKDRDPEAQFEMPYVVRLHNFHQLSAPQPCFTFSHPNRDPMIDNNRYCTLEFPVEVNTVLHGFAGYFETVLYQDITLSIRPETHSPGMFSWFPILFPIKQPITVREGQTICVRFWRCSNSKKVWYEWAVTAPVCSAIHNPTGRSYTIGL", "assay": "Inhibition of PRMT5 (unknown origin) at 50 and 100 uM preincubated for 15 mins followed by substrate and [3H]-SAM addition for 60 mins measured after further 60 mins flashplate assay", "procedure,_shortened": "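In modified Tris buffer, enzyme preincubated 15 min at room temperature; substrate and [3H]SAM added for 60 min at room temperature; stopped with cold SAM; transferred to a Flashplate for 60 min, washed 3× with water plus 0.1% Tween-20, read by MicroBeta.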"}, "MV4-11 [15]": {"test_system": "MV4-11", "assay": "Induction of apoptosis in human MV4-11 cells assessed as early apoptotic cells at 12.5 uM after 72 hrs by annexin V/FITC and propidium iodide staining-based flow cytometric analysis (reference value: 5.66 %)", "type": "functional"}, "MV4-11 [16]": {"test_system": "MV4-11", "assay": "Induction of cell cycle arrest in human MV4-11 cells assessed as accumulation at G2 phase at 25 uM after 48 hrs by propidium iodide/RNase-staining based flow cytometric analysis (reference value: 7.44 %)", "type": "functional", "procedure,_shortened": "as §1"}, "[17]": {"biological_target": "Histone-lysine N-methyltransferase EZH2 (Homo sapiens) (UniProt Q15910)", "sequence (Q15910 whole entry, looked up)": "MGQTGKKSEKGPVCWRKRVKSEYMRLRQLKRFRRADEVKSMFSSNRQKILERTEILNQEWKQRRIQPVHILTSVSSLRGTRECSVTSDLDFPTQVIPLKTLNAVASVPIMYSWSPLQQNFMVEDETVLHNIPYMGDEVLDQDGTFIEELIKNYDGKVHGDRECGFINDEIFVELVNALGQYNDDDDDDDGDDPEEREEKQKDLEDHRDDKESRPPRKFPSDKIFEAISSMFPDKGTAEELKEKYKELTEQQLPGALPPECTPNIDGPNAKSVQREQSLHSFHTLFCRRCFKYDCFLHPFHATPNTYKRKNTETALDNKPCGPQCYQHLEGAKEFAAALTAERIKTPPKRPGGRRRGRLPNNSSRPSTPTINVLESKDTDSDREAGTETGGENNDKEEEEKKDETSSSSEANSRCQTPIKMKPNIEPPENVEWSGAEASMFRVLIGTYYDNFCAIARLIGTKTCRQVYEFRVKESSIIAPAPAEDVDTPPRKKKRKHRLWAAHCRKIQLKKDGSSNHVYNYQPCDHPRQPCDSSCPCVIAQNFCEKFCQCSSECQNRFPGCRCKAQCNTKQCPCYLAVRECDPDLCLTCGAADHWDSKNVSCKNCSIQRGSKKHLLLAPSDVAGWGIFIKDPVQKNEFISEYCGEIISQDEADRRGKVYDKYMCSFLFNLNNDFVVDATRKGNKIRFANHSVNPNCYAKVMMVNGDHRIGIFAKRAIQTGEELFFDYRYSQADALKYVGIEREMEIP", "assay": "Inhibition of EZH2 (unknown origin) at 50 and 100 uM preincubated for 15 mins followed by substrate and [3H]-SAM addition for 60 mins in presence of H3K27me peptide measured after 60 mins by liquid scintillation counting method", "procedure,_shortened": "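In modified Tris buffer with H3K27me peptide, enzyme preincubated 15 min at room temperature; substrate added to start; stopped with cold SAM; mix on Flashplate at least 60 min at room temperature, washed with water plus 0.1% Tween-20, read by scintillation counting.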"}, "MV4-11 [18]": {"test_system": "MV4-11", "assay": "Induction of apoptosis in human MV4-11 cells assessed as late apoptotic cells at 50 uM after 72 hrs by annexin V/FITC and propidium iodide staining-based flow cytometric analysis (reference value: 4.02 %)", "type": "functional"}, "MV4-11 [19]": {"test_system": "MV4-11", "assay": "Induction of apoptosis in human MV4-11 cells assessed as late apoptotic cells at 12.5 uM after 72 hrs by annexin V/FITC and propidium iodide staining-based flow cytometric analysis (reference value: 4.02 %)", "type": "functional"}, "MV4-11 [20]": {"test_system": "MV4-11", "assay": "Induction of cell cycle arrest in human MV4-11 cells assessed as accumulation at G2 phase at 6.25 uM after 48 hrs by propidium iodide/RNase-staining based flow cytometric analysis (reference value: 7.44 %)", "type": "functional", "procedure,_shortened": "as §1"}, "MV4-11 [21]": {"test_system": "MV4-11", "assay": "Induction of cell cycle arrest in human MV4-11 cells assessed as accumulation at S phase at 12.5 uM after 48 hrs by propidium iodide/RNase-staining based flow cytometric analysis (reference value: 24.40 %)", "type": "functional", "procedure,_shortened": "as §1"}, "MV4-11 [22]": {"test_system": "MV4-11", "assay": "Induction of apoptosis in human MV4-11 cells assessed as viable cells at 50 uM after 72 hrs by annexin V/FITC and propidium iodide staining-based flow cytometric analysis (reference value: 90.3 %)", "type": "functional", "conditions": "MV4-11, 72 h, read-out: Activity"}}}
{"smiles": "Fc1cccc(-c2nn3c(Cn4nnc5ccccc54)nnc3s2)c1", "values": [{"measurement": "Kd", "setting": "[1]", "result": 17.3, "unit": "µM"}, {"measurement": "Activity", "setting": "MV4-11 [2]", "result": 15.82, "unit": "%"}, {"measurement": "Activity", "setting": "MV4-11 [3]", "result": 70.27, "unit": "%"}, {"measurement": "Activity", "setting": "MV4-11 [4]", "result": 26.56, "unit": "%"}, {"measurement": "inhibition", "setting": "[5]", "result": "< 40", "unit": "%"}, {"measurement": "Activity", "setting": "MV4-11 [6]", "result": 82.24, "unit": "%"}, {"measurement": "Activity", "setting": "MV4-11 [7]", "result": 67.64, "unit": "%"}, {"measurement": "Activity", "setting": "MV4-11 [8]", "result": 1.37, "unit": "%"}, {"measurement": "Activity", "setting": "MV4-11 [9]", "result": 33.5, "unit": "%"}, {"measurement": "viability at 12.5 µM", "setting": "MV4-11 [10]", "result": 10.6, "unit": "%"}, {"measurement": "inhibition", "setting": "[11]", "result": 68, "unit": "%"}, {"measurement": "IC50", "setting": "K562", "result": "> 200", "unit": "µM"}, {"measurement": "Activity", "setting": "MV4-11 [12]", "result": 58.2, "unit": "%"}, {"measurement": "viability at 25 µM", "setting": "MV4-11 [13]", "result": 6.76, "unit": "%"}, {"measurement": "inhibition", "setting": "[14]", "result": "< 40", "unit": "%"}, {"measurement": "Activity", "setting": "MV4-11 [15]", "result": 50.1, "unit": "%"}, {"measurement": "Activity", "setting": "MV4-11 [16]", "result": 0.99, "unit": "%"}, {"measurement": "inhibition", "setting": "[17]", "result": "< 40", "unit": "%"}, {"measurement": "Activity", "setting": "MV4-11 [18]", "result": 40.8, "unit": "%"}, {"measurement": "Activity", "setting": "MV4-11 [19]", "result": 35.5, "unit": "%"}, {"measurement": "Activity", "setting": "MV4-11 [20]", "result": 5.8, "unit": "%"}, {"measurement": "Activity", "setting": "MV4-11 [21]", "result": 25.38, "unit": "%"}, {"measurement": "viability at 50 µM", "setting": "MV4-11 [22]", "result": 3.75, "unit": "%"}]}
